According to article PMC6689761 (International Journal of Nanomedicine, 2019):
Read-outs that look alike come from different tables or passages of the source.

Tests used:
[1] = assay type: in vivo, Sprague-Dawley rats; details: rat, IM
Summary of the method: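 Male Sprague-Dawley rats dosed IM (caudal thigh) at 45, 75 or 100 mg/kg FTC-equivalents. Cells from fresh blood, spleen and lymph nodes isolated, stored in 70% methanol and counted. Triphosphate separated from mono- and diphosphates on QMA cartridges, then dephosphorylated with type XA sweet potato acid phosphatase. Isotope-labelled lamivudine internal standard added after incubation (final 0.5 ng/mL). Mean±SEM, n=3–5.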

[2] = test system: human monocyte-derived macrophages (MDMs); assay: MTT cytotoxicity assay in MDMs; assay type: cell-based; details: up to 100 µM, 4 days of exposure
Summary of the method: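 Monocytes plated at 80,000 cells/well and differentiated to macrophages. Exposed to 10–400 µM test compound or nanoformulation for 4 days. Washed, then MTT (5 mg/mL) added for 45 mins at 37°C. Formazan dissolved in DMSO and absorbance read at 490 nm. Values normalised to untreated cells; at least three biological replicates.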

[3] = reported value, no reference given; cited from earlier work
[4] = test system: HIV-1ADA; assay: Antiretroviral efficacy in drug-preloaded MDMs; assay type: cell-based
Summary of the method: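 Human monocytes from HIV- and hepatitis-seronegative donors, elutriated and differentiated to MDMs. Cells exposed to 100 µM test drug or nanoformulation for 8 hrs, PBS-washed, then challenged with HIV-1ADA (MOI 0.1) for 18 hrs at times from 0 hr to 15 days after loading. Cultured 10 more days, medium changed every other day. Day-10 medium RT activity and p24 immunocytochemistry on 4% paraformaldehyde-fixed cells; uninfected and infected controls.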

[5] = test system: HIV-1ADA; assay: EC50 by HIV-1 RT activity in MDMs; assay type: cell-based; details: HIV-1ADA MOI 0.1, HIV-1 RT activity
Summary of the method: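 Human MDMs pretreated 1 hr with 0.01–1000 nM test compound, then exposed to HIV-1ADA at MOI 0.1 for 4 hrs. RT activity measured in collected media. EC50 taken as 50% inhibitory concentration from nonlinear-regression concentration–response fits.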

[6] = PK and biodistribution in rats after IM injection; assay type: in vivo, Sprague-Dawley rats; details: rat
[7] = Aqueous solubility; assay type: physicochemical; details: water, 24 hrs, room temperature
Summary of the method: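 Excess drug mixed in water 24 hrs at room temperature, spun 20,000× g for 10 mins. Supernatant quantified by reversed-phase UPLC on C18 at 1.0 mL/min. Parent run in 95% 20 mM ammonium acetate/5% ACN, pH 3.9, detected at 272 nm. Prodrug run in 90% methanol/10% water, detected at 280 nm. Peak areas compared with 0.05–50 µg/mL standards in methanol.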

[8] = test system: human monocyte-derived macrophages (MDMs); assay: Nanoparticle macrophage uptake and retention; assay type: cell-based; details: 100 µM

Which results are given for 2`-deoxy-5-fluoro-3`thiacytidine [FTC]?
FTC-TP level in PBMCs ([1]; 45 mg/kg, day 1): 100 fmol/10^6 cells; FTC-TP level in PBMCs ([1]; 45 mg/kg, day 7): 6 fmol/10^6 cells; FTC-TP level in PBMCs ([1]; 75 mg/kg, day 1): 133 fmol/10^6 cells; FTC-TP level in PBMCs ([1]; 75 mg/kg, day 7): 7 fmol/10^6 cells; FTC-TP level in PBMCs ([1]; 100 mg/kg, day 1): 163 fmol/10^6 cells; FTC-TP level in PBMCs ([1]; 100 mg/kg, day 7): 8 fmol/10^6 cells; fold higher PBMC FTC-TP levels compared to NMFTC treatment ([1]; 2 hrs): 2–3 fold; FTC-TP levels in lymph node cells ([1]; day 1, across doses): 4–7 fmol/10^6 cells; FTC-TP levels in spleen ([1]; day 1, across doses): 6–13 fmol/10^6 cells; FTC-TP levels in lymph node cells ([1]; day 7, regardless of dose): 1–2 fmol/10^6 cells; FTC-TP levels in spleen ([1]; day 7, regardless of dose): 2–3 fmol/10^6 cells; MDM viability (MTT) [2]: did not affect MDM viability; IC90 [3]: 0.014 µg/mL; reported 50% inhibitory concentration (IC50) [3]: 0.008 µg/mL; inhibition of viral RT activity ([4]; MDMs preloaded 100 µM 8 hrs, challenge at 24 hrs): 30%; HIV-1 p24 antigen staining ([4]; by 12 hrs following treatment): HIV-1 p24+ cells were observed; HIV-1 p24 antigen staining ([4]; by day 1): no effect; HIV-1 RT activity in pre-exposed MDMs ([4]; challenge beyond day 1): did not have effect; EC50 [5]: 0.079 µM; FTC plasma level ([6]; 45 mg/kg FTC-equivalents, day 1): 25 ng/mL; FTC level in liver ([6]; 45 mg/kg, day 7): 2.6 ng/g; FTC level in lymph nodes ([6]; 45 mg/kg, day 7): 17 ng/g; FTC level in spleen ([6]; 45 mg/kg, day 7): 0 ng/g; FTC plasma level ([6]; 45 mg/kg, day 7): 0 ng/mL; FTC plasma level ([6]; 75 mg/kg FTC-equivalents, day 1): 34 ng/mL; FTC level in liver ([6]; 75 mg/kg, day 7): 14 ng/g; FTC level in lymph nodes ([6]; 75 mg/kg, day 7): 6 ng/g; FTC level in spleen ([6]; 75 mg/kg, day 7): 1.6 ng/g; FTC plasma level ([6]; 75 mg/kg, day 7): 3 ng/mL; FTC plasma level ([6]; 100 mg/kg FTC-equivalents, day 1): 52 ng/mL; FTC level in liver ([6]; 100 mg/kg, day 7): 0.6 ng/g; FTC level in lymph nodes ([6]; 100 mg/kg, day 7): 8 ng/g; FTC level in spleen ([6]; 100 mg/kg, day 7): 6 ng/g; FTC plasma level ([6]; 100 mg/kg, day 7): 1.4 ng/mL; FTC plasma levels compared to NMFTC treatment ([6]; 2 hrs): several fold higher; aqueous solubility [7]: 134 mg/mL; highest intracellular FTC-TP concentration ([8]; after 8 hrs): 10 pmol/10^6 cells; intracellular drug levels ([8]; uptake over 24 hrs): minimal detectable intracellular drug levels
